From ChEMBL document CHEMBL5058577, “EUbOPEN Chemogenomics Library 2 (Multiplex)” (2022)

System: HEK-293T
Assay: Multiplex assay against HEK293T
Type: toxicity, cell-based
Settings: human
Procedure, shortened: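 Live cells were stained at seeding with Hoechst33342, BioTracker Green Microtubule Cytoskeleton Dye, MitoTracker Red and Annexin V Alexa Fluor 680. Following compound addition, they were imaged on a CQ1 microscope at 37°C and 5% CO2 and gated by CellPathfinder machine learning into Hoechst high-intensity objects or normal cells, with normal cells split into healthy, pyknosed or fragmented nuclei and pyknosed cells into mitotic or apoptotic. Tubulin, mitochondrial-mass and membrane-permeability phenotypes are per cents of healthy-nucleus cells.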

[1] = 12 h, 1 µM, compound concentration 1 uM, replicate 1
[2] = 12 h, 1 µM, compound concentration 1 uM, replicate 2
[3] = 12 h, 10 µM, compound concentration 10 uM, replicate 1
[4] = 12 h, 10 µM, compound concentration 10 uM, replicate 2
[5] = 24 h, 1 µM, compound concentration 1 uM, replicate 1
[6] = 24 h, 1 µM, compound concentration 1 uM, replicate 2
[7] = 24 h, 10 µM, compound concentration 10 uM, replicate 1
[8] = 24 h, 10 µM, compound concentration 10 uM, replicate 2
[9] = 48 h, 1 µM, compound concentration 1 uM, replicate 1
[10] = 48 h, 1 µM, compound concentration 1 uM, replicate 2
[11] = 48 h, 10 µM, compound concentration 10 uM, replicate 1
[12] = 48 h, 10 µM, compound concentration 10 uM, replicate 2

## c1cc(OCCCN2CCCCC2)ccc1CN1CCCCC1 [JNJ-5207852]
[1]
  Population Apoptotic (%): 36%
  Population Fragmented Nuclei (%): 6%
  Population Healthy Nuclei (%): 84%
  Population Hoechst High Intensity Objects (%): 5%
  Population Membrane Permeable-Phenotype (%): 0%
  Population Mitochondria Different-Phenotype (%): 36%
  Population Mitotic Cells (%): 63%
  Population Normal (%): 94%
  Population Pyknosed Nuclei (%): 8%
  Population Tubulin-Different-Phenotype (%): 21%
  Total Cell Count: 577
[2]
  Population Apoptotic (%): 47%
  Population Fragmented Nuclei (%): 10%
  Population Healthy Nuclei (%): 75%
  Population Mitochondria Different-Phenotype (%): 53%
  Population Mitotic Cells (%): 52%
  Population Pyknosed Nuclei (%): 13%
  Population Tubulin-Different-Phenotype (%): 17%
  Total Cell Count: 310
[3]
  Population Apoptotic (%): 40%
  Population Fragmented Nuclei (%): 7%
  Population Healthy Nuclei (%): 75%
  Population Hoechst High Intensity Objects (%): 7%
  Population Membrane Permeable-Phenotype (%): 0%
  Population Mitochondria Different-Phenotype (%): 63%
  Population Mitotic Cells (%): 59%
  Population Normal (%): 92%
  Population Pyknosed Nuclei (%): 17%
  Population Tubulin-Different-Phenotype (%): 52%
  Total Cell Count: 328
[4]
  Population Apoptotic (%): 66%
  Population Healthy Nuclei (%): 67%
  Population Hoechst High Intensity Objects (%): 11%
  Population Membrane Permeable-Phenotype (%): 1%
  Population Mitochondria Different-Phenotype (%): 69%
  Population Mitotic Cells (%): 33%
  Population Normal (%): 88%
  Population Pyknosed Nuclei (%): 24%
  Population Tubulin-Different-Phenotype (%): 41%
  Total Cell Count: 259
[5]
  Population Apoptotic (%): 25%
  Population Fragmented Nuclei (%): 6%
  Population Healthy Nuclei (%): 82%
  Population Hoechst High Intensity Objects (%): 5%
  Population Membrane Permeable-Phenotype (%): 1%
  Population Mitochondria Different-Phenotype (%): 20%
  Population Mitotic Cells (%): 74%
  Population Normal (%): 94%
  Population Pyknosed Nuclei (%): 11%
  Population Tubulin-Different-Phenotype (%): 15%
  Total Cell Count: 710
[6]
  Population Apoptotic (%): 41%
  Population Fragmented Nuclei (%): 11%
  Population Healthy Nuclei (%): 79%
  Population Hoechst High Intensity Objects (%): 3%
  Population Membrane Permeable-Phenotype (%): 0%
  Population Mitochondria Different-Phenotype (%): 30%
  Population Mitotic Cells (%): 58%
  Population Normal (%): 96%
  Population Pyknosed Nuclei (%): 9%
  Population Tubulin-Different-Phenotype (%): 12%
  Total Cell Count: 447
[7]
  Population Apoptotic (%): 47%
  Population Fragmented Nuclei (%): 9%
  Population Healthy Nuclei (%): 77%
  Population Hoechst High Intensity Objects (%): 6%
  Population Membrane Permeable-Phenotype (%): 1%
  Population Mitochondria Different-Phenotype (%): 47%
  Population Mitotic Cells (%): 52%
  Population Normal (%): 93%
  Population Pyknosed Nuclei (%): 13%
  Population Tubulin-Different-Phenotype (%): 44%
  Total Cell Count: 414
[8]
  Population Apoptotic (%): 65%
  Population Fragmented Nuclei (%): 8%
  Population Healthy Nuclei (%): 79%
  Population Hoechst High Intensity Objects (%): 5%
  Population Membrane Permeable-Phenotype (%): 2%
  Population Mitochondria Different-Phenotype (%): 50%
  Population Mitotic Cells (%): 34%
  Population Normal (%): 94%
  Population Pyknosed Nuclei (%): 11%
  Population Tubulin-Different-Phenotype (%): 35%
  Total Cell Count: 322
[9]
  Population Apoptotic (%): 17%
  Population Fragmented Nuclei (%): 14%
  Population Healthy Nuclei (%): 80%
  Population Hoechst High Intensity Objects (%): 2%
  Population Membrane Permeable-Phenotype (%): 1%
  Population Mitochondria Different-Phenotype (%): 12%
  Population Mitotic Cells (%): 82%
  Population Normal (%): 97%
  Population Pyknosed Nuclei (%): 5%
  Population Tubulin-Different-Phenotype (%): 11%
  Total Cell Count: 1128
[10]
  Population Apoptotic (%): 23%
  Population Fragmented Nuclei (%): 11%
  Population Healthy Nuclei (%): 83%
  Population Hoechst High Intensity Objects (%): 1%
  Population Mitochondria Different-Phenotype (%): 17%
  Population Mitotic Cells (%): 76%
  Population Normal (%): 98%
  Population Pyknosed Nuclei (%): 4%
  Population Tubulin-Different-Phenotype (%): 9%
  Total Cell Count: 746
[11]
  Population Apoptotic (%): 34%
  Population Fragmented Nuclei (%): 13%
  Population Healthy Nuclei (%): 77%
  Population Hoechst High Intensity Objects (%): 8%
  Population Membrane Permeable-Phenotype (%): 1%
  Population Mitochondria Different-Phenotype (%): 29%
  Population Mitotic Cells (%): 65%
  Population Normal (%): 91%
  Population Pyknosed Nuclei (%): 8%
  Population Tubulin-Different-Phenotype (%): 28%
  Total Cell Count: 619
[12]
  Population Apoptotic (%): 52%
  Population Healthy Nuclei (%): 75%
  Population Hoechst High Intensity Objects (%): 9%
  Population Mitochondria Different-Phenotype (%): 38%
  Population Mitotic Cells (%): 47%
  Population Normal (%): 90%
  Population Pyknosed Nuclei (%): 10%
  Population Tubulin-Different-Phenotype (%): 30%
  Total Cell Count: 424
